{"source": "paper PMC3058531", "about": "(Biochemistry, 2010)", "key": {"[1]": {"biological_target": "T1, Southampton norovirus 3C protease (SV3CP) (Southampton virus, UniProt Q04544)", "T1 sequence (Q04544 1100-1280 limits assumed)": "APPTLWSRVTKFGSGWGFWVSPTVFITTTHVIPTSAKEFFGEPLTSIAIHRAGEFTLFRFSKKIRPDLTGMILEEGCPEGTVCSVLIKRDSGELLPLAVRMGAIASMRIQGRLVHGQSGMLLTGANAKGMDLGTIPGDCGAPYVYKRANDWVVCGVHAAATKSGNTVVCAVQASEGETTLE", "experiment": "Chromogenic pNA peptide substrate cleavage, initial rates at 405 nm", "format": "biochemical", "conditions": "compared with Ac-EFQLQ-pNA or other trial substrates; pH 8.5", "summary_of_the_method": "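Recombinant SV3CP expressed in E. coli BL21(DE3) pLysS, self-excised from flanking sequences, purified by two cation-exchange steps. N-acetylated peptide-pNA substrates in DMSO, diluted into 100 mM Tris pH 8.5 with 5 mM β-mercaptoethanol (final substrate 0.1−3.0 mM, enzyme 0.1 mg/mL). A405 of samples read every 1 min for 10 min; initial rates gave KM, kcat and kcat/KM.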"}, "[2]": {"biological_target": "T1, Southampton norovirus 3C protease (SV3CP)", "format": "biochemical", "conditions": "preincubation with millimolar concentrations of the inhibitor prior to addition of substrate; within the dead time of the experiment"}, "[3]": {"system": "Southampton norovirus 3C protease (SV3CP), Cys 139", "experiment": "X-ray structure of the SV3CP-MAPI complex", "format": "binding", "conditions": "cocrystal at 1.7 Å resolution, PDB 2IPH; crystals at pH 8.5"}, "[4]": {"biological_target": "T1, Southampton norovirus 3C protease (SV3CP)", "experiment": "Mass spectrometry of the SV3CP-MAPI complex", "format": "binding", "conditions": "single major protein peak at 20045 Da"}, "[5]": {"experiment": "Solubility of the inhibitor in protein buffer", "format": "physicochemical", "conditions": "10% DMSO had to be included in the buffer"}}, "note": "“Also recorded” adds a separate entry of the source. * marks the point of attachment. pNA = O=[N+]([O-])c1ccc(N*)cc1", "data": [{"substance": "Ac-DEFQLQ-pNA", "values": [{"measurement": "kcat/KM, kcat and KM comparison in words", "setting": "[1]", "value": "had a kcat which was higher than that of Ac-EFQLQ-pNA although its proportionately higher KM meant that it was a slightly inferior substrate in terms of specificity constant"}]}, {"substance": "Ac-EFQLQ-pNA", "values": [{"measurement": "kcat/KM, kcat and KM comparison in words", "setting": "[1]", "value": "had the highest kcat/KM ratio; also recorded: the best substrate in terms of specificity constant (kcat/KM ratio)"}]}, {"substance": "acetyl-Glu-Phe-Gln-Leu-Gln-X [MAPI]", "values": [{"measurement": "time to irreversible inactivation of the enzyme", "setting": "[2]", "value": "< 30", "unit": "s"}, {"measurement": "covalent binding mode", "setting": "[3]", "value": "the active site thiol of Cys 139 is bound covalently to the C-terminal Michael-acceptor extension of the inhibitor MAPI"}, {"measurement": "binding stoichiometry", "setting": "[4]", "value": "one molecule of SV3CP plus one molecule of the inhibitor"}, {"measurement": "solubility (in words)", "setting": "[5]", "value": "essentially insoluble"}]}]}
